In PubChem BioAssay AID720661 (The Scripps Research Institute Molecular Screening Center, 2013):
Calls of active or inactive are those of the source.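 Rule for the calls: active = EC50 of 10 µM or lower; inactive = EC50 above 10 µM.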

Test system: 293 cells GAL4-VP16 luciferase reporter, luminescence
Test: nonselective transcriptional activation, VP16 reporter – cell-based, luminescence, late stage, counter-screen for BRM (SMARCA2) activator project, dose response (AID 720661)
In short: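 System: 293 cells carrying GAL4-VP16 and pGL4.31 reporter / Doses: Ten-point threefold dilution series, top 91.2 µM nominal / Timing: 24 h compound treatment, 37 °C / Measured by: One-Glo luminescence / Read-out basis: EC50 from four-parameter fit of percent activation / Control set: DMSO and SAHA reference wells for normalization / Replication: each concentration tested in triplicate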

SMILES | EC50
Clc1ccc(Cc2nc(-c3ccccc3)cs2)cc1 | > 91.2 µM (inactive)
Cc1ccc(Nc2nc(-c3ccccc3)c(C)s2)cc1 | > 91.2 µM (inactive)
Oc1ccccc1OCc1nc2ccccc2s1 | > 91.2 µM (inactive)
Cc1cc(C)c2nc(NC(=O)C(C)C)sc2c1 | > 91.2 µM (inactive)
O=C(NCC1(c2nc(-c3ccccc3)cs2)CCOCC1)c1cccc(-c2noc(C(F)(F)F)n2)c1 | > 91.2 µM (inactive)
COc1ccc(-c2nc(C#N)c(NC3CC3)o2)cc1 | > 91.2 µM (inactive)
Cc1nc(NC(=O)c2cccc(Br)c2)sc1C | > 91.2 µM (inactive)
